From ChEMBL document CHEMBL1138335, “New N-arachidonoylserotonin analogues with potential "dual" mechanism of action against pain” (J Med Chem, 2007)
Activity calls are given as the source filed them. The calls are words filed in the database; no cut-off is given here.

Assays:
[1] = target: T1, Fatty-acid amide hydrolase 1 (Rattus norvegicus, UniProt P97612); test: Inhibition of rat brain FAAH assessed by measuring [14C]anandamide hydrolysis after 30 mins
T1 sequence (P97612 whole entry): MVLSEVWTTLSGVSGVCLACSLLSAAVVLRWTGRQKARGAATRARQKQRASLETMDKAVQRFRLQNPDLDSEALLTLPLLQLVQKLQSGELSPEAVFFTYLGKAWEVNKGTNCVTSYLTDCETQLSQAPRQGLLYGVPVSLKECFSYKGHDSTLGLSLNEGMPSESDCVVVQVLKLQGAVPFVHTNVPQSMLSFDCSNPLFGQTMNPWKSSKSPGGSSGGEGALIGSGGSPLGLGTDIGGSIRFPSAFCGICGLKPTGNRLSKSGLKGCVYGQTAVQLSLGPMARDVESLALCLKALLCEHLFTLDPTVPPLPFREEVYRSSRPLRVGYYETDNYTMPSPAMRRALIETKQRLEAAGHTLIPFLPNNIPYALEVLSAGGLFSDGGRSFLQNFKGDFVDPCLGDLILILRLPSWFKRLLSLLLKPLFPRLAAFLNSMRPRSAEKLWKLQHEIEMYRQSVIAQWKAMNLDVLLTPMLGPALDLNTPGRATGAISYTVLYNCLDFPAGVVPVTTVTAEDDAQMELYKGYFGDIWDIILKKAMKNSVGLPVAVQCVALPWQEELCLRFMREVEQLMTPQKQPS

[2] = target: Transient receptor potential cation channel subfamily V member 1 (Homo sapiens, UniProt Q8NER1); test: Antagonist activity at human recombinant TRPV1 receptor expressed in HEK293 cells assessed as inhibition of capsaicin-induced intracellular calcium elevation; type: functional, cell-based
Sequence of Transient receptor potential cation channel subfamily V member 1 (Q8NER1 whole entry): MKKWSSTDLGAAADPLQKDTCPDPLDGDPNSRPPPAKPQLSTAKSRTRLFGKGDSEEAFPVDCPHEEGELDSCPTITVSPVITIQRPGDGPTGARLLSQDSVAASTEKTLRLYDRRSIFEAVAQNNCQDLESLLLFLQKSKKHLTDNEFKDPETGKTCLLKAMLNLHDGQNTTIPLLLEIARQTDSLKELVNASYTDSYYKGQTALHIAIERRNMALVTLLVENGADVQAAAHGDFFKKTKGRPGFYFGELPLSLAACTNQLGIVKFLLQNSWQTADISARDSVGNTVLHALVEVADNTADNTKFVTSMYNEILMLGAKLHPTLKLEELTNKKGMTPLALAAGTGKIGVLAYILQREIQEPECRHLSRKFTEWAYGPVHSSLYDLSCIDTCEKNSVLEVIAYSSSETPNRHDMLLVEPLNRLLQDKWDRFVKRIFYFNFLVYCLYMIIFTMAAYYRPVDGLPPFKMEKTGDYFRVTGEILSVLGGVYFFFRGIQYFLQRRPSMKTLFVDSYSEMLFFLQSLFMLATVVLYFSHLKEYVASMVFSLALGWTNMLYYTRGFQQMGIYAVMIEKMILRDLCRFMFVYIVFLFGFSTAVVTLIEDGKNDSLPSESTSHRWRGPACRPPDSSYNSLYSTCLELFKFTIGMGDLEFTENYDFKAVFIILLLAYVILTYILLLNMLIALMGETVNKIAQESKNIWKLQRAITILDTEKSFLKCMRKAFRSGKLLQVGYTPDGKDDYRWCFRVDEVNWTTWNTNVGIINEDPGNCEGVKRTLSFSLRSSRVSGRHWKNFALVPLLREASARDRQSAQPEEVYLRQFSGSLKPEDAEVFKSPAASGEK
Outline: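 Stably transfected HEK293 cells grown in MEM with nonessential amino acids, 10% FCS, 0.2 mM glutamine, 37 °C. Plated on poly-L-lysine a day before. Loaded 2 h at 25 °C with 4 µM Fluo-3 AM, washed, trypsinized, resuspended in Tyrode pH 7.4.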

Mus musculus = test: Antinociceptive activity in ip dosed mouse assessed as inhibition of formalin-induced hyperalgesia; type: functional, organism-based
Outline: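 Mice given compound ip 15 min before 1.25% formalin into the dorsal hind paw (n = 8–10 per group). Doses were 0.3–5 or 1–10 mg/kg. Some groups also got AM251 or AM630 (3 mg/kg ip) or I-RTX (0.1–0.2 mg/kg ip) 5 min earlier. Lifting, licking, flinching and similar behaviour timed every 5 min for 60 min. IC50 estimated at 40 min post-formalin.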

RBL-2H3 = test: Inhibition of anandamide uptake in RBL-2H3 cells upto 25 uM after 5 mins by anandamide membrane transport assay; type: functional, cell-based; conditions: Rattus norvegicus
[3] = target: T2, Fatty-acid amide hydrolase 1 (Rattus norvegicus) (UniProt P97612); conditions: at 50 µM
T2 sequence (whole entry): T1 sequence (P97612 whole entry)

SMILES | IC50 [1] | IC50 [2] | IC50 (Mus musculus) | Activity (RBL-2H3) | inhibition [3]
O=C(CCCCCCCc1ccccc1)NCCc1c[nH]c2ccc(O)cc12 | 34 µM | 2.13 µM |  |  | 
O=C(NCCc1c[nH]c2ccc(O)cc12)Oc1ccc(Cl)cc1 | 6.8 µM | > 10 µM |  |  | 
CCCCC/C=C\C/C=C\C/C=C\C/C=C\CCCC(=O)NCCc1c[nH]c2ccc(O)cc12 | 8 µM | 0.27 µM | 0.5 mg/kg |  | 
O=C(NCCc1ccc(Cl)cc1)NCCc1c[nH]c2ccc(O)cc12 | > 50 µM | > 10 µM |  |  | 
CCCCCCCCCCCC(=O)NCCc1c[nH]c2ccc(O)cc12 | > 50 µM | 0.74 µM |  |  | 
O=C(Cc1cccc(-c2ccccc2)c1)NCCc1c[nH]c2ccc(O)cc12 | > 50 µM | 0.43 µM | 5 mg/kg |  | 
O=C(NCCc1c[nH]c2ccc(O)cc12)Oc1ccc(C(F)(F)F)cc1 | 6.4 µM | > 10 µM |  |  | 
O=C(NCCc1c[nH]c2ccc(O)cc12)Oc1cccc(I)c1 | 1.8 µM | > 10 µM |  |  | 
O=C(NCCc1c[nH]c2ccc(O)cc12)Oc1ccc2ccccc2c1 | 10 µM | > 10 µM |  | inactive | 
CCCCC/C=C\C/C=C\C/C=C\C/C=C\CCCCOC(=O)NCCc1c[nH]c2ccc(O)cc12 | > 50 µM | 2.82 µM |  |  | 
CCCCC/C=C\C/C=C\CCCCCCCC(=O)NCCc1c[nH]c2ccc(O)cc12 | 30 µM | 1.82 µM |  |  | 
CCCCCCCC/C=C\CCCCCCCC(=O)NCCc1c[nH]c2ccc(O)cc12 | > 50 µM | 2.57 µM |  |  | 
O=C(NCCc1c[nH]c2ccc(O)cc12)Oc1cccc(Cl)c1 | 1.9 µM | > 10 µM |  |  | 
CCCCCc1cccc(-c2cccc(CCCC(=O)NCCc3c[nH]c4ccc(O)cc34)c2)c1 | 50 µM | > 10 µM |  |  | 
O=C(NCCc1c[nH]c2ccc(O)cc12)Oc1cccc(C(F)(F)F)c1 | 2.2 µM | > 10 µM |  |  | 
O=C(NCCc1c[nH]c2ccc(O)cc12)Nc1cccc(-c2ccccc2)c1 | > 50 µM | 0.72 µM |  |  | 
O=C(NCCc1c[nH]c2ccc(O)cc12)Oc1cccc(-c2ccccc2)c1 | 0.5 µM | > 10 µM | 4 mg/kg | inactive | 
CC/C=C\C/C=C\C/C=C\CCCCCCCC(=O)NCCc1c[nH]c2ccc(O)cc12 | 10 µM | 0.47 µM |  |  | 
CCCCCCCCCCC(=O)NCCc1c[nH]c2ccc(O)cc12 | > 50 µM | 0.76 µM |  |  | 
C=C(C)[C@]12C[C@@H](C)[C@@]34O[C@](Cc5ccccc5)(O[C@@H]1[C@@H]3C=C(COC(=O)Cc1cc(I)c(O)c(OC)c1)C[C@]1(O)C(=O)C(C)=C[C@@H]41)O2 |  |  |  |  | < 10%
CCCCCc1cccc(CC(=O)NCCc2c[nH]c3ccc(O)cc23)c1 | > 50 µM | 0.24 µM |  |  | 
CCCCCc1cccc(OC(=O)NCCc2c[nH]c3ccc(O)cc23)c1 | 3.6 µM | 2.4 µM |  | inactive | 
CC(C)(C)c1cccc(OC(=O)NCCc2c[nH]c3ccc(O)cc23)c1 | 3.7 µM | > 10 µM |  |  | 
O=C(CCCCC1CCSS1)NCCc1c[nH]c2ccc(O)cc12 (racemic) | > 50 µM | > 10 µM |  |  | 
CC(C)(C)c1ccc(OC(=O)NCCc2c[nH]c3ccc(O)cc23)cc1 | > 10 µM | 5.25 µM |  |  | 
O=C(NCCc1c[nH]c2ccc(O)cc12)Oc1ccc(I)cc1 | 5 µM | > 10 µM |  |  | 
O=C(CCCCCCCCc1ccccc1)NCCc1c[nH]c2ccc(O)cc12 | 30 µM | 0.68 µM |  |  | 

Further lines, with some results ahead:

IC50 [1] | IC50 [2] | IC50 (Mus musculus) | SMILES | Activity (RBL-2H3) | inhibition [3]
50 µM | 3.8 µM |  | CC(C)(C)c1ccc(CNC(=O)NCCc2c[nH]c3ccc(O)cc23)cc1 |  | 
> 50 µM | > 10 µM |  | CC/C=C\C/C=C\C/C=C\CCCCCCCCOC(=O)NCCc1c[nH]c2ccc(O)cc12 |  | 
> 50 µM | > 10 µM |  | O=C(NCCc1ccc(Oc2ccccc2)cc1)NCCc1c[nH]c2ccc(O)cc12 |  | 
50 µM | > 10 µM |  | CCCCCc1ccc2ccc(CCCC(=O)NCCc3c[nH]c4ccc(O)cc34)cc2c1 |  | 
> 50 µM | 9.12 µM |  | O=C(CCCCCCc1ccccc1)NCCc1c[nH]c2ccc(O)cc12 |  | 
10 µM | 0.95 µM |  | CCCCC/C=C\C/C=C\C/C=C\CCCCC(=O)NCCc1c[nH]c2ccc(O)cc12 |  | 
> 50 µM | > 10 µM |  | O=C(NCCc1ccccc1)NCCc1c[nH]c2ccc(O)cc12 |  | 
> 50 µM | 2.63 µM |  | CCCCCc1cccc(NC(=O)NCCc2c[nH]c3ccc(O)cc23)c1 |  | 
> 50 µM | > 10 µM |  | CCCCC/C=C\C/C=C\CCCCCCCCOC(=O)NCCc1c[nH]c2ccc(O)cc12 |  | 
> 50 µM | > 10 µM |  | CCCCC/C=C\C/C=C\C/C=C\CCCCCOC(=O)NCCc1c[nH]c2ccc(O)cc12 |  | 
1.17 µM | > 10 µM |  | O=C(NCCc1c[nH]c2ccc(O)cc12)Oc1ccc(OCc2ccccc2)cc1 | inactive | 
> 50 µM | > 10 µM |  | O=C(NCCc1ccc(-c2ccccc2)cc1)NCCc1c[nH]c2ccc(O)cc12 |  | 
